In the array DNA melting data of Ke et al. (doi:10.1101/2024.01.08.574731) one finds Tm and folding enthalpy data, which are given here for 55 sequences.

Series [1] in a line: melting temperature; fluorescence melt of hairpins on a sequencing array, two-state fit, raised by 9.35 °C to match UV melts. Conditions: sodium 0.088 M. The gist of the method:
(§1)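 With Cy3 and quencher oligos annealed, library hairpins on a sequenced MiSeq flow cell were imaged for Cy3 fluorescence in 50 mM Na-HEPES pH 8.0, 25 mM NaCl, in 2.5 °C steps up to 60 °C. Melting temperature and folding enthalpy were derived from bootstrapped two-state fits of signals normalised to pre-quench Cy3 and to control constructs. Four replicates were combined by inverse variance, with fitted temperatures raised by 9.35 °C to match UV melts.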

A short description of series [2]: folding enthalpy; higher = less favourable; fluorescence melt of hairpins on a sequencing array, two-state fit. Conditions: sodium 0.088 M. The gist of the method:
as §1

In the case of GCGAGTGGAAACACCCGC (((.(((....))).))), the Tm in series [1] turned out to be 51.9 °C. In addition, the folding enthalpy in series [2] is -26.4 kcal/mol.

Regarding GCAATGGCGAAAGCCTGC (((..(((....)))))), in series [1], the Tm is 50.5 °C. Moreover, the folding enthalpy in series [2] is -14.1 kcal/mol.

Regarding GCTAGCGCGAAAGCGAGC (((..(((....)))))), in series [1], the Tm came to 44.9 °C. The folding enthalpy in series [2] was -12.9 kcal/mol.

On to GCTGGCGAAAGCCGAGC ((((((....))).))), for which, in series [1], the Tm turned out to be 65.3 °C. Besides, in series [2], the folding enthalpy is -23.5 kcal/mol.

For the sequence GCGCCGCGAAAGCGTTGC ((..(((....)))..)), the Tm in series [1] turned out to be 47.6 °C. In addition, the folding enthalpy in series [2] was -15.3 kcal/mol.

On to GCCTACGAAAGTAATGGC ((((((....)))..))), for which, in series [1], the Tm was found to be 45.3 °C. Moreover, the folding enthalpy in series [2] is -24.8 kcal/mol.

Consider CGGTCGGAAACGAGCCG ((((((....))).))), for which the Tm in series [1] worked out at 51.2 °C. The folding enthalpy in series [2] is -21.6 kcal/mol.

Turning to GATCAAATCTTGATC ((((((...)))))), the Tm in series [1] is 42 °C. The folding enthalpy in series [2] is -27.8 kcal/mol.

Consider GCTCTCGGAAACGAGGGC ((.((((....)))).)), for which the Tm in series [1] came out at 58.7 °C. In addition, the folding enthalpy in series [2] was -40 kcal/mol.

On to GGCGGTGGAAACATCGCC ((((.((....)).)))), for which the Tm in series [1] turned out to be 63.1 °C. Further, in series [2], the folding enthalpy was -38.6 kcal/mol.

On to GATCTTCTGGAAGATC ((((((....)))))), for which the Tm in series [1] is 49.7 °C. In addition, the folding enthalpy in series [2] was -46.2 kcal/mol.

Regarding GCGCTGCGAAAGCGGAGC ((.(.((....)).).)), in series [1], the Tm was determined as 63.3 °C. For the same sequence, the folding enthalpy in series [2] was -21.4 kcal/mol.

With GCGAAGATCGC ((((...)))), in series [1], the Tm turned out to be 49.5 °C. For the same sequence, in series [2], the folding enthalpy was -13.7 kcal/mol.

GAGGCCGGAAACGACCCC (.((.((....)).)).): the Tm in series [1] was found to be 30.6 °C. The folding enthalpy in series [2] was -19.7 kcal/mol.

For the sequence GGAGTCGAAAGACGATCC ((((((....)))..))), the Tm in series [1] came to 46 °C. Also, the folding enthalpy in series [2] is -12.3 kcal/mol.

On to GATCCGCCCACGGATC ((((((....)))))), for which, in series [1], the Tm was 59.5 °C. Besides, the folding enthalpy in series [2] is -43.6 kcal/mol.

In the case of GCATCGCGAAAGCGACGC ((.((((....)))).)), the Tm in series [1] was found to be 63.9 °C. For the same sequence, the folding enthalpy in series [2] is -21.4 kcal/mol.

Turning to GTCCGCGAAAGCGCTGAC ((((((....)))..))), the Tm in series [1] is 38.2 °C. In addition, the folding enthalpy in series [2] was -10.6 kcal/mol.

Consider GGACCCGAAAGGGATTCC ((((((....)))..))), for which, in series [1], the Tm was determined as 37.5 °C. Besides, the folding enthalpy in series [2] is -12.2 kcal/mol.

On to GTTGGCGAAAGCCGCAAC ((((((....)))..))), for which the Tm in series [1] is 26.3 °C. For the same sequence, in series [2], the folding enthalpy was -9.16 kcal/mol.

With GGAGACCGAAAGGTTTCC (((.(((....))).))), in series [1], the Tm is 55.5 °C. In series [2], the folding enthalpy is -41.5 kcal/mol.

Regarding GATGCCGAAAGGCTATC ((((((....))).))), the Tm in series [1] was determined as 43.4 °C. Moreover, in series [2], the folding enthalpy was -13.1 kcal/mol.

For GTACGGCGAAAGCCATAC (((.(((....))).))), the Tm in series [1] turned out to be 42.1 °C. Also, the folding enthalpy in series [2] was -17.7 kcal/mol.

With GAGGCCGGAAACGGCTTC ((.((((....)))).)), the Tm in series [1] worked out at 55.9 °C. Also, the folding enthalpy in series [2] was -16.9 kcal/mol.

Take GTCGGTGGAAACGTCGAC ((((..(....)..)))): the Tm in series [1] was determined as 45.3 °C. The folding enthalpy in series [2] was -19.7 kcal/mol.

With GATCATCTGAATGATC ((((((....)))))), the Tm in series [1] worked out at 46.3 °C. Besides, the folding enthalpy in series [2] was -33.6 kcal/mol.

Turning to GTCCAGGGAAACCTGAAC ((.((((....)))).)), in series [1], the Tm came out at 35.9 °C. In addition, in series [2], the folding enthalpy was -19.5 kcal/mol.

As to GCGTAGCGAAAGCTTAGC ((..(((....)))..)), in series [1], the Tm is 51.5 °C. The folding enthalpy in series [2] is -14.6 kcal/mol.

For GTTAGTCGAAAGACAAAC (((.(((....))).))), the Tm in series [1] was 41.2 °C. In addition, the folding enthalpy in series [2] is -21.9 kcal/mol.

On to GGGACCGAAAGGTTCCCC ((((((....)))..))), for which the Tm in series [1] stood at 59.7 °C. Moreover, the folding enthalpy in series [2] is -15.4 kcal/mol.

Consider GTCATAGCGAAAGCTGAC (((..(((....)))))), for which the Tm in series [1] worked out at 46.6 °C. Moreover, in series [2], the folding enthalpy is -22.8 kcal/mol.

As for GTATGGCGAAAGCCTAC (((.(((....)))))), the Tm in series [1] amounted to 46.6 °C. Moreover, the folding enthalpy in series [2] was -13.2 kcal/mol.

For the sequence GCACTCGAAAGAGCTGC ((((((....))).))), in series [1], the Tm was determined as 48.1 °C. Moreover, the folding enthalpy in series [2] is -28.3 kcal/mol.

With AGAATCCGAAAGGCTTCT ((((.((....)).)))), the Tm in series [1] was 35.6 °C. Besides, the folding enthalpy in series [2] is -27.3 kcal/mol.

For the sequence GATCCGTACCGGATC ((((((...)))))), the Tm in series [1] was 58.9 °C. Also, in series [2], the folding enthalpy is -34.8 kcal/mol.

As to GCGTCCGAAAGGAAGCGC ((((((....)))..))), the Tm in series [1] came out at 67.4 °C. Also, in series [2], the folding enthalpy is -29.7 kcal/mol.

On to GGTCCAGGAAACCGGACC (((((.(....).))))), for which the Tm in series [1] stood at 53.3 °C. Also, the folding enthalpy in series [2] was -38.8 kcal/mol.

Regarding GCGTATCTACGC ((((....)))), the Tm in series [1] worked out at 56.9 °C. In addition, the folding enthalpy in series [2] was -24.4 kcal/mol.

For GGTAAATCGAAAGATACC (((..(((....)))))), in series [1], the Tm amounted to 30.4 °C. Further, the folding enthalpy in series [2] was -15.1 kcal/mol.

For the sequence GCAAAACGAAAGTTCTGC (((.(((....))).))), the Tm in series [1] was 40.7 °C. In addition, the folding enthalpy in series [2] was -27.8 kcal/mol.

Turning to GGGACCGAAAGGTCACCC ((((((....)))..))), in series [1], the Tm is 56.9 °C. Moreover, the folding enthalpy in series [2] was -12.2 kcal/mol.

In the case of GGGGAAGGAAACTTTCCC (((.(((....))).))), the Tm in series [1] came out at 48.3 °C. Also, in series [2], the folding enthalpy was -29 kcal/mol.

Regarding GGACCTCGAAAGAGCTCC (((.(((....))).))), the Tm in series [1] was 37 °C. The folding enthalpy in series [2] is -25.5 kcal/mol.

As to GATCCTAGTGAGGATC ((((((....)))))), the Tm in series [1] amounted to 50.9 °C. For the same sequence, the folding enthalpy in series [2] is -36.2 kcal/mol.

As to GCGAAAAATCGC ((((....)))), the Tm in series [1] amounted to 36.2 °C. In series [2], the folding enthalpy is -9.87 kcal/mol.

For GAATGTGGAAACACATTC (((((((....))))))), in series [1], the Tm worked out at 59.4 °C. Also, the folding enthalpy in series [2] is -38.6 kcal/mol.

In the case of GGCAAGACGAAAGTCGCC (((..(((....)))))), the Tm in series [1] was 54.2 °C. For the same sequence, in series [2], the folding enthalpy was -18.9 kcal/mol.

For CGTTCCCGGAAACGGACG (((..(((....)))))), the Tm in series [1] is 35.3 °C. Further, in series [2], the folding enthalpy was -21.6 kcal/mol.

For GCTCAAACGAAAGTTAGC (((..(((....)))))), in series [1], the Tm amounted to 29.4 °C. Besides, the folding enthalpy in series [2] was -22.6 kcal/mol.

Regarding GGGGTCACGAAAGTGCCC (((..(((....)))))), the Tm in series [1] worked out at 58.8 °C. For the same sequence, the folding enthalpy in series [2] is -21.4 kcal/mol.

Take GCATGTGCGAAAGCATGC (((..(((....)))))): in series [1], the Tm turned out to be 52.2 °C. The folding enthalpy in series [2] is -18.3 kcal/mol.

For GATCTCACGGAGATC ((((((...)))))), the Tm in series [1] was found to be 54.1 °C. The folding enthalpy in series [2] was -41.9 kcal/mol.

Regarding GCAAACGGAAACGTTCGC ((.((((....)))).)), the Tm in series [1] came to 46.4 °C. For the same sequence, the folding enthalpy in series [2] is -29.7 kcal/mol.

In the case of GAGTGGCGAAAGCCCTC (((.(((....)))))), the Tm in series [1] came out at 51.3 °C. Besides, the folding enthalpy in series [2] was -16.4 kcal/mol.

For the sequence GCCCGGCGAAAGCACGGC (((..((....))..))), in series [1], the Tm came to 57.1 °C. Moreover, in series [2], the folding enthalpy is -13.3 kcal/mol.
